TDP2 absorb: TDP2 (human) inhibition, absorbance primary screen. O95551. recombinant TDP2, T5PNP hydrolysis, p-nitrophenol absorbance 415 nm. inhibition, % at 12.8 µM. 370,000 tested, 0.34% active. AID 720702;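 active means inhibition above the mean of all tested compounds plus 3 SD, set per campaign, cut at about 25% in these data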;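 further: 0% = DMSO with enzyme and 100% = buffer with substrate but no TDP2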
Target sequence (O95551 whole entry, looked up): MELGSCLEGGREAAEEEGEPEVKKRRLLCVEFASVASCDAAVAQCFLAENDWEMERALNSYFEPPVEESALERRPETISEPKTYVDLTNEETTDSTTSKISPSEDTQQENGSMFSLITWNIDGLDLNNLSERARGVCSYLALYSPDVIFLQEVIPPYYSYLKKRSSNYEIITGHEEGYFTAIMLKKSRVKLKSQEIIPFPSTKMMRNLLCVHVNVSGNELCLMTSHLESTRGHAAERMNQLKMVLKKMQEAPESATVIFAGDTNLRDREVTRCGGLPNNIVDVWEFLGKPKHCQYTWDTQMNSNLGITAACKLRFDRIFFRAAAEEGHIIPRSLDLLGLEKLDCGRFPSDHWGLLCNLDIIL
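Assay system: recombinant human TDP2 / Reagent: T5PNP substrate at 5 mM, a TopII-DNA adduct mimic / Measured by: epi absorbance from released p-nitrophenol / Evaluation: % inhibition relative to enzyme-containing and enzyme-free wells / Control set: enzyme-free and DMSO wells / Replicates: each compound tested once, singlicate / Schedule: enzyme reaction with compound for 2 h at 37 °C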
PAD4 inh: blocks human protein arginine deiminase 4. 330,000 tested, 0.41% active. inhibition, % at 6.36 µM. AID 485272. recombinant PAD4, RCA probe fluorescence polarization. Q9UM07;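 active means percent inhibition above a cutoff equal to the mean of all tested compounds plus 3 SD, cut at about 15% in these data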;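 further: 0% = PAD4 with RCA probe and DMSO and 100% = probe without PAD4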
eLon inh: inhibits E. coli Lon protease | 360,000 tested, 0.42% active | purified E. coli Lon protease, fluorescence polarization | inhibition, % at 7.94 µM | P0A9M0; in the data active means inhibition above about 13%, passing the limit was not always enough;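 further: 0% = enzyme with probe and DMSO and 100% = no enzyme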
PRMT1 FP inh: PRMT1 (human) inhibition, primary screen | Q99873 | recombinant PRMT1, activity-based probe fluorescence polarization | inhibition, % at 2.79 µM | 370,000 tested, 1.3% active | AID 652257;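 active means inhibition above about 21% made by adding two undisclosed values, limit read from the data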
GSTO1 counter: blocks human GSTO1 in RBBP9 counter-screen. 300,000 tested, 1.1% active. inhibition, % at 5.96 µM. recombinant GSTO1, activity-based probe fluorescence polarization;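 active means inhibition above the campaign mean inhibition plus 3 SD, cut at about 35% in these data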;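 further: 0% = GSTO1-1 with DMSO and 100% = wells lacking GSTO1-1 enzyme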
Target sequence (P78417 whole entry, looked up): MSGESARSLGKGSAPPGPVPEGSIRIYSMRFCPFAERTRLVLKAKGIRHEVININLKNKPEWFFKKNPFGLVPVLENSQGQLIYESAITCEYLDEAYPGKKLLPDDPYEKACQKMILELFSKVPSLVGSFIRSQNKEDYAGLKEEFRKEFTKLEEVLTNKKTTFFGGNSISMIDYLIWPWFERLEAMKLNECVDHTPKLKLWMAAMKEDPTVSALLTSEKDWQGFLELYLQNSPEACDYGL
PRMT1 confirm: confirmation of human PRMT1 inhibitors; shares compounds with PRMT1 FP inh; recombinant His-PRMT1, activity-based probe fluorescence polarization; inhibition, % at 2.79 µM; 3,300 tested, 42% active;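 active means mean inhibition across replicates above the hit cutoff derived for the earlier primary screen, cut at about 22% in these data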
TDP2 inh conf: confirmation of human TDP2 inhibitors | shares compounds with TDP2 absorb | recombinant human TDP2, absorbance read-out | inhibition, % at 12.8 µM | 1,100 tested, 22% active | AID 743263; in the data active means inhibition above about 25%;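 further: 0% = vehicle with enzyme and 100% = no enzyme buffer only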
Starred values were filed as active, the others as inactive; nt = no result given. A selection: hits, their analogues and other compounds. The true share with any hit is near 2.5%.

SMILES	TDP2 absorb	PAD4 inh	eLon inh	PRMT1 FP inh	GSTO1 counter	PRMT1 confirm	others
COc1cc2[nH]c(Cl)c([N+](=O)[O-])c2cc1OC	40*	-13	0	30*	20	15	TDP2 inh conf=3
Cc1ccc(CN2CCCCC(NC(=O)c3ccc(F)cc3)C2=O)cc1 (centres undefined)	11	nt	nt	0	nt	nt
CCOC(=O)CC(=O)CSCC(=O)Nc1ccc(C)cc1	-14	-5	-10	40*	-8	32*
O=C(CSc1nc2c(sc3ccccc32)c(=O)n1CCCN1CCCC1)NCc1ccco1	-5	-5	8	27*	-8	11
CC(C)c1ccc(NC(=O)NCc2ccccn2)cc1	52*	5	-12	1	2	nt	TDP2 inh conf=3
CCOC(=S)SCC(=O)Nc1nccs1	-4	4	3	46*	3	13
CCN(CC)S(=O)(=O)c1cccc(-c2n[nH]c(=S)n2/N=C/c2ccc(Br)cc2)c1	-2	5	10	46*	3	33*
CC(C)CN1C(=O)C[C@]2(C(=O)N(C)c3ccc(NS(=O)(=O)C4CC4)cc32)C1c1ccccc1 (some centres undefined)	-7	nt	nt	-9	nt	nt
Cn1c(CNc2ccc(O)cc2)nc2ccccc21	35*	1	21	39*	1	-3	TDP2 inh conf=1
CCOC(=O)CC(S(=O)(=O)c1ccccc1)S(=O)(=O)c1ccccc1	2	nt	-2	79*	nt	58*
COC(=O)c1cc(-c2ccc(C)o2)nc2ccccc12	-2	1	-9	42*	4	24*
O=C(COC(=O)c1c2c(nc3ccccc13)/C(=C/c1ccco1)CC2)NC1CCCC1	0	nt	3	35*	nt	28*
CSC[C@H]1CN(c2ccc(Br)cc2)C(=O)[C@@H]1CC(=O)Nc1ccccc1	10	nt	-2	-7	nt	nt
O=C(CSc1nc2[nH]ncc2c(=O)n1-c1ccccc1Br)NCc1ccccc1Cl	-1	-1	2	-1	5	nt
CCOC(=O)CC[C@@H]1CC[C@]2(CCCN(C(=O)c3ccccc3)C2)O1	7	nt	nt	-1	nt	nt
CC1CCN(CC(=O)N2CCc3ccccc32)CC1	-18	-2	-7	-4	4	nt
COC(=O)c1cccc(N(CC(=O)NC2CCCC2)C(=O)CNC(=O)c2cccs2)c1	7	2	-7	-3	1	nt
Cc1ccc(NC(=O)c2cc(-c3cc(F)ccc3OCC3CCCO3)n[nH]2)cc1NS(C)(=O)=O (centres undefined)	3	nt	-8	-2	nt	nt
Oc1ccc(Nc2ccccc2F)c2cccnc12	36*	nt	nt	42*	nt	1	TDP2 inh conf=-16
COc1ccc(Cn2cc(CN3[C@@H](Cc4ccccc4)COc4cc(Br)ccc4S3(=O)=O)nn2)cc1	-1	nt	nt	2	nt	nt
O=C(O)c1cc(C(=O)O)cc(N2C(=O)c3ccccc3C2=O)c1	4	nt	nt	-1	nt	nt
O=C(C(=O)N1CCN(S(=O)(=O)c2cccc3ccccc23)CC1)c1cccc(C(F)(F)F)c1	1	nt	nt	-3	nt	nt
CCc1[nH]c(=O)[nH]c1C(C)S(=O)(=O)c1ccc(C)cc1 (centres undefined)	-5	-1	-7	43*	-2	34*
O=C1C=CC(=O)N1	-15	-2	1	78*	1	87*
CC1OC2CC(=O)OC2C2=C1C(=O)c1c(O)cccc1C2=O (centres undefined)	42*	nt	9	90*	nt	73*	TDP2 inh conf=44*
SMILES	TDP2 absorb	PAD4 inh	eLon inh	PRMT1 FP inh	GSTO1 counter	PRMT1 confirm	others
O=c1ccc(Br)c[nH]1	4	-5	14	-2	5	nt
Cc1c(Cl)cnc(NC(=O)COC(=O)c2ccc([N+](=O)[O-])s2)c1Cl	37*	-2	-1	11	30	nt	TDP2 inh conf=22
C=CCN1C(=O)/C(=c2\sc3nc(=O)c(Cc4ccccc4Cl)nn3c2=O)c2ccccc21	-8	0	3	27*	3	18
Cc1ccc(/C=C/C(=O)Nc2nccs2)o1	26*	-6	0	29*	2	5	TDP2 inh conf=1
S=c1[nH]nc(-c2ccco2)n1/N=C/C(Cl)=C/c1ccccc1	1	-2	2	26*	11	20
COC(=O)[C@]1(C#N)CC(=O)N(C)[C@@H]1c1ccccc1	-12	nt	nt	-10	nt	nt
COc1ccc(OC)c(C(C)NS(=O)(=O)c2cccs2)c1 (centres undefined)	7	-4	-3	6	nt	nt
NC(=S)N=Nc1c(O)[nH]c2ccc(F)cc12	1	-2	0	8	3	nt
O=C(CCN1CCOCC1)c1ccc(N2CCCCC2)cc1	-10	-1	-19	28*	nt	-5
Cc1ccc(/C=C2\CC(C)CC3=C2NC(=S)NC3c2ccc(C)cc2)cc1 (centres undefined)	-12	0	-2	38*	1	30*
O=C(NCCCO)c1ccc2nc(-c3ccco3)c(-c3ccco3)nc2c1	40*	nt	-3	34*	nt	44*	TDP2 inh conf=31*
Cc1ccc(NC(=S)NNC(=O)CSc2nnc(SCc3cccc4ccccc34)s2)cc1	-6	nt	nt	-6	nt	nt
O=C1Nc2ccccc2SC1=Cc1ccccc1	-5	nt	17	1	nt	nt
O=C1N(CCCO)CCC12CCCCC2	8	nt	nt	1	nt	nt
Cc1ccc(/C=[N+](/C)[O-])cc1	2	-2	-1	-4	0	nt
CC1(C)Cc2[nH]c(=S)c(C#N)cc2CO1	9	4	-8	41*	7	24*
CC(C)CN1C(=O)N2CCc3ccccc3C2CS1(=O)=O (centres undefined)	-1	nt	nt	7	nt	nt
C[n+]1c2cc(N)ccc2cc2ccc(N)cc21	29*	nt	-10	147*	nt	142*	TDP2 inh conf=28*
O=C1NC(=S)S/C1=C\C=C\c1ccc([N+](=O)[O-])o1	30*	nt	-4	43*	nt	28*	TDP2 inh conf=1
CN1CCN(S(=O)(=O)c2ccc(NC(=O)c3ccccc3Cl)cc2)CC1	0	2	3	6	-6	nt
CCOC(=O)Cn1cc(CN2C(C(=O)OC)CN(C3CCCC3)CCS2(=O)=O)nn1 (centres undefined)	-16	nt	nt	-1	nt	nt
Cn1cc(CNC(=O)C2CCC(=O)N(Cc3cccc(C(F)(F)F)c3)C2)cn1 (centres undefined)	4	nt	-2	-1	nt	nt
O=C(O)c1ccc(N2C(=O)CC(N3CCN(c4cccc(C(F)(F)F)c4)CC3)C2=O)cc1 (centres undefined)	-18	-1	-3	17	0	nt
O=C1C=CC(=O)N1c1ccc2ccccc2c1	-4	nt	5	70*	nt	90*
OCC(O)C(O)C(O)C(O)C1NCCS1 (centres undefined)	-11	-1	1	32*	5	16

Assay outcomes deposited in PubChem BioAssay by The Scripps Research Institute Molecular Screening Center.
